According to ChEMBL document CHEMBL4265907, “Design, synthesis and pharmacological evaluation of N4,N6-disubstituted pyrimidine-4,6-diamine derivatives as potent EGFR inhibitors in non-small cell lung cancer” (Eur J Med Chem, 2018):

Legend:
[1] = test system: HCC827; assay: Induction of apoptosis in human HCC827 cells assessed as viable cells at 250 nM after 48 hrs by Annexin V-FITC/PI staining based flow cytometry (reference value: 94.6%); type: functional; settings: HCC827, 48 h, read-out: Activity
[2] = target: T1, Epidermal growth factor receptor (Homo sapiens, UniProt P00533); assay: Inhibition of EGFR in human H3255 cells assessed as decrease in EGF-induced AKT phosphorylation by Western blot method; type: cell-based
Method in brief: (§1)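 Cell lysates prepared in protein lysis buffer and cleared at 12,000 g for 10 min at 4 °C. 50 μg protein per lane was run on a gel, transferred to PVDF and immunoblotted, with GAPDH as the loading control.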

[3] = test system: HCC827; assay: Induction of apoptosis in human HCC827 cells assessed as late apoptotic cells at 250 nM after 48 hrs by Annexin V-FITC/PI staining based flow cytometry (reference value: 1.15%); type: functional
[4] = test system: A-431; assay: Induction of apoptosis in human A431 cells assessed as necrotic cells at 1000 nM after 48 hrs by Annexin V-FITC/PI staining based flow cytometry (reference value: 4.16%); type: functional
[5] = test system: HCC827; assay: Induction of apoptosis in human HCC827 cells assessed as early apoptotic cells at 500 nM after 48 hrs by Annexin V-FITC/PI staining based flow cytometry (reference value: 2.83%); type: functional
[6] = target: T1, Epidermal growth factor receptor; assay: Inhibition of EGF-induced EGFR autophosphorylation at Y1068 residues in human A431 cells by Western blot method; type: cell-based; method in brief: as §1
[7] = test system: NCI-H3255; assay: Induction of apoptosis in human H3255 cells assessed as necrotic cells at 250 nM after 48 hrs by Annexin V-FITC/PI staining based flow cytometry (reference value: 7.06%); type: functional
[8] = target: T1, Epidermal growth factor receptor; assay: Inhibition of EGFR in human HCC827 cells assessed as decrease in EGF-induced ERK1/2 phosphorylation by Western blot method; type: cell-based; method in brief: as §1
[9] = target: T1, Epidermal growth factor receptor; assay: Inhibition of EGFR in human H1975 cells assessed as decrease in EGF-induced AKT phosphorylation by Western blot method; type: cell-based; method in brief: as §1

T1 sequence (P00533 whole entry): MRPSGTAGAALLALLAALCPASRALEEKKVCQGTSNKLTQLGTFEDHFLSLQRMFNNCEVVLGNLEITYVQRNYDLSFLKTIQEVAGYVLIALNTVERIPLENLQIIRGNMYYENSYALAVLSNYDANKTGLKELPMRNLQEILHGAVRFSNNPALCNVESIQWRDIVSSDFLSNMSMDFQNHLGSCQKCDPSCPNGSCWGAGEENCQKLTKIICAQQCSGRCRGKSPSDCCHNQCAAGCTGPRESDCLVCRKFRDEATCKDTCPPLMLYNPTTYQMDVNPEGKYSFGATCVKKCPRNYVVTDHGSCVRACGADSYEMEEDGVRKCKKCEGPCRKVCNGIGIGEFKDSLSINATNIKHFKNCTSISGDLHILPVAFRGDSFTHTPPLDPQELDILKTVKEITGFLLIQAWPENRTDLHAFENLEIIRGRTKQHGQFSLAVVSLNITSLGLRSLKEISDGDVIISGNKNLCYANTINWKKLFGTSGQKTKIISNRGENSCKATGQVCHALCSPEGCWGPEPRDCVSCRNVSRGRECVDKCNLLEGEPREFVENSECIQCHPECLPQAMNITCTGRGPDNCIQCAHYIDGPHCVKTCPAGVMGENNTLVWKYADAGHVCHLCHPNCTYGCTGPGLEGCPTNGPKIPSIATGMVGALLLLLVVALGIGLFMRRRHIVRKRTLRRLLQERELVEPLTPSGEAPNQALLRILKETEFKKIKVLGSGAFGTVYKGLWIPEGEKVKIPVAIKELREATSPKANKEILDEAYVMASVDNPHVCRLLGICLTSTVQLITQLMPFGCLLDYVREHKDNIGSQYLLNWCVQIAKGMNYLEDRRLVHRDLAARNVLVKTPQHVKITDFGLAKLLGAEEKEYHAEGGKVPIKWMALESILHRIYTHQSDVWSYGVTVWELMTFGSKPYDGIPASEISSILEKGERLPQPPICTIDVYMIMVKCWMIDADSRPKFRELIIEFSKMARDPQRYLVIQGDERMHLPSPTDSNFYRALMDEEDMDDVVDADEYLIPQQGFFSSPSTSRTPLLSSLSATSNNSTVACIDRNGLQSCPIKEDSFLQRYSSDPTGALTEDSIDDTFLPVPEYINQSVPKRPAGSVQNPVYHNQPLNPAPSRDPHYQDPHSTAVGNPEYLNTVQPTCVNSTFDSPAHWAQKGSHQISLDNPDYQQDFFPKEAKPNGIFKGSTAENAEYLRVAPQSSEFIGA

COc1cccc(Nc2cc(Nc3cc(OC)ccc3OC)ncn2)c1
viability at 0.25 µM [1]: 61.9%
inhibition [2]: Dose-dependent effect
Activity [3]: 10.2%
Activity [4]: 3.61%
Activity [5]: 21.3%
inhibition [6]: Dose-dependent effect
Activity [7]: 4.27%
inhibition [8]: Dose-dependent effect
inhibition [9]: Dose-dependent effect
